# Measured values taken from ChEMBL document CHEMBL1126202, “Dual-action penems and carbapenems” (J Med Chem, 1992).
# What was measured:
# [1] = Stability in pH 7.4 phosphate buffer at 37 degree C; type: physicochemical
# Method in brief: (§1)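 Compounds were held in pH 7.4 phosphate buffer at 37 °C and monitored by reverse-phase HPLC on a PRP-1 column with UV detection at 275–286 nm. The mobile phase was 0.01 M tetradecyltrimethylammonium bromide in pH 8.2 phosphate/acetonitrile. Product-peak decline was followed to at least 50%, and half-life was taken from semilogarithmic plots.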
# Escherichia coli [2] = experiment: In vitro antibacterial activity against Escherichia coli 25922; type: functional
# Method in brief: (§2)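 MIC was determined by agar dilution on Mueller-Hinton agar. Serial 2-fold aqueous dilutions were diluted 10-fold in agar to give final concentrations of 128 to 0.0156 μg/mL. Plates were inoculated by Steers replicator with overnight broth cultures diluted 100-fold.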
# Escherichia coli [3] = experiment: In vitro antibacterial activity against Escherichia coli 257; type: functional
# Escherichia coli [4] = experiment: In vitro antibacterial activity against Escherichia coli TEM-1 (constitutive beta-lactamase producer); type: functional; method in brief: as §2
# Enterobacter cloacae = experiment: In vitro antibacterial activity against enterobacter cloacae P99 (constitutive beta-lactamase producer); type: functional; method in brief: as §2
# Klebsiella pneumoniae [5] = experiment: In vitro antibacterial activity against klebsiella pneumoniae A; type: functional
# Method in brief: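 Agar-dilution MIC on Mueller-Hinton agar. Serial 2-fold dilutions were made in water, giving final agar concentrations of 128 to 0.0156 μg/mL. Inoculum was an overnight broth culture diluted 100-fold, applied with a multipoint replicator.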
# Proteus mirabilis [6] = experiment: (§3) In vitro antibacterial activity against Proteus mirabilis 90; type: functional
# Method in brief: (§4)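 Proteus MICs were determined by agar dilution on Mueller-Hinton agar containing 3% agar. Serial 2-fold dilutions gave final concentrations of 128 to 0.0156 μg/mL. Plates were replicator-inoculated with 100-fold-diluted overnight broth cultures.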
# Pseudomonas aeruginosa [7] = experiment: (§5) In vitro antibacterial activity against Ps. aeruginosa 18SH (constitutive beta-lactamase producer); type: functional; method in brief: as §2
# Pseudomonas aeruginosa [8] = experiment: In vitro antibacterial activity against Pseudomonas aeruginosa 8780; type: functional; method in brief: as §2
# Proteus vulgaris = experiment: In vitro antibacterial activity against proteus vulgaris ATCC 6380 (constitutive beta-lactamase producer); type: functional; method in brief: as §4
# Staphylococcus aureus [9] = experiment: In vitro antibacterial activity against Staphylococcus aureus 67(methicillin resistant); type: functional
# Method in brief: (§6)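 MIC by agar dilution on Mueller-Hinton agar. Compounds were serially 2-fold diluted in water, final 128 to 0.0156 μg/mL in agar. Inoculum: overnight broth culture diluted 100-fold, applied with a Steers replicator.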
# Staphylococcus aureus [10] = experiment: (§7) In vitro antibacterial activity against Staphylococcus aureus 753 (constitutive beta-lactamase producer); type: functional; method in brief: as §2
# Streptococcus pyogenes = experiment: In vitro antibacterial activity against Streptococcus pyogenes 4; type: functional
# Method in brief: (§8)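 Streptococcal MICs were determined by agar dilution on brain heart infusion agar supplemented with 20 units/mL bovine liver catalase. Final concentrations were 128 to 0.0156 μg/mL from 2-fold dilutions. Inocula were overnight broth cultures diluted 100-fold, applied by Steers replicator.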
# Serratia marcescens [11] = experiment: In vitro antibacterial activity against serratia marcescens SM (constitutive beta-lactamase producer); type: functional; method in brief: as §2
# Staphylococcus aureus [12] = experiment: In vitro antibacterial activity against staphylococcus aureus smith; type: functional; method in brief: as §2
# Streptococcus pneumoniae [13] = experiment: In vitro antibacterial activity against streptococcus pneumoniae 6301; type: functional; method in brief: as §8
# Citrobacter freundii [14] = experiment: In vitro antibacterial activity against citrobacter freundii BS-16 (constitutive beta-lactamase producer); type: functional; method in brief: as §2
# Escherichia coli [15] = experiment: Effect on replication DNA biosynthesis in Escherichia coli H560 (permeabilised cells).; type: functional, organism-based
# Method in brief: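 Toluene-permeabilized E. coli H560 cells were used. Replicative DNA synthesis was measured as ATP-dependent [3H]thymidine incorporation into trichloroacetic acid-insoluble material. IC50 is the concentration giving 50% inhibition.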
# Escherichia coli [16] = experiment: In vitro antibacterial activity against Escherichia coli UB1005 (nalidixic acid-resistant strain); type: functional; method in brief: as §2
# [17] = test system: Bacteroides thetaiotaomicron; experiment: (§9) In vitro antibacterial activity against Bacteroides thetaiotaomicron 62B; type: functional
# Method in brief: (§10)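 Anaerobic MICs were determined in microtiter plates in Schaedler's broth supplemented with coenzyme I and hemin. Incubation was under an oxygen-free hydrogen-carbon dioxide atmosphere.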
# Bacteroides fragilis [18] = experiment: In vitro antibacterial activity against Bacteroides fragilis F117A; type: functional
# Method in brief: (§11)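 MIC by broth dilution in microtiter plates, run in an oxygen-free hydrogen–carbon dioxide atmosphere. Medium: Schaedler's broth with coenzyme I and hemin added.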
# Clostridioides difficile [19] = experiment: In vitro antibacterial activity against Clostridium difficile 651; type: functional
# Clostridium perfringens = experiment: In vitro antibacterial activity against Clostridium perfringens 13424; type: functional; method in brief: as §11
# Bacteroides fragilis [20] = experiment: In vitro antibacterial activity against bacteroides fragilis S2; type: functional
# Method in brief: (§12)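 Anaerobic MIC, run in microtiter plates in Schaedler's broth supplemented with coenzyme I and hemin. Incubated in an oxygen-free hydrogen–carbon dioxide atmosphere.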
# Hathewaya histolytica = experiment: In vitro antibacterial activity against clostridium histolyticum 503-86; type: functional; method in brief: as §12
# Proteus mirabilis [21] = experiment: as §3; type: functional; remark: listed apart in the source
# Method in brief: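 MIC by agar dilution on Mueller-Hinton agar containing 3% agar. Compounds were serially 2-fold diluted in water, final 128 to 0.0156 μg/mL in agar. Inoculum: overnight broth culture diluted 100-fold, applied with a Steers replicator.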
# Pseudomonas aeruginosa [22] = experiment: as §5
# Staphylococcus aureus [23] = experiment: as §7; type: functional; method in brief: as §6; remark: listed apart in the source
# Clostridioides difficile [24] = experiment: In vitro antibacterial activity against Clostridium difficile 701; type: functional
# Pseudomonas aeruginosa [25] = experiment: microbe, parasite or virus in culture
# Bacteroides fragilis [26] = experiment: In vitro antibacterial activity against Bacteroides fragilis S2; type: functional; method in brief: as §10
# Citrobacter freundii [27] = experiment: In vitro antibacterial activity against Citrobacter freundii BS-16 (constitutive beta-lactamase producer); type: functional; method in brief: as §2
# Klebsiella pneumoniae [28] = experiment: In vitro antibacterial activity against Klebsiella pneumoniae A; type: functional; method in brief: as §2
# Serratia marcescens [29] = experiment: In vitro antibacterial activity against Serratia marcescens SM (constitutive beta-lactamase producer); type: functional; method in brief: as §2
# Streptococcus pneumoniae [30] = experiment: In vitro antibacterial activity against Streptococcus pneumoniae 6301; type: functional; method in brief: as §8
# [31] = test system: Bacteroides thetaiotaomicron; experiment: as §9
# [32] = test system: Bacteroides thetaiotaomicron; experiment: microbe, parasite or virus in culture
# [33] = Stability in pH 7.4 phosphate buffer at 37 degree C.; type: physicochemical; method in brief: as §1
# Pseudomonas aeruginosa [34] = experiment: In vitro antibacterial activity against Pseudomonas aeruginosa 18SH (constitutive beta-lactamase producer); type: functional; method in brief: as §2
Compound,MIC (Escherichia coli [3]) [µg/mL],MIC (Escherichia coli [4]) [µg/mL],MIC (Enterobacter cloacae) [µg/mL],MIC (Klebsiella pneumoniae [5]) [µg/mL],MIC (Proteus mirabilis [6]) [µg/mL],MIC (Pseudomonas aeruginosa [7]) [µg/mL],MIC (Pseudomonas aeruginosa [8]) [µg/mL],MIC (Proteus vulgaris) [µg/mL],MIC (Staphylococcus aureus [9]) [µg/mL],MIC (Streptococcus pyogenes) [µg/mL],MIC (Serratia marcescens [11]) [µg/mL],MIC (Staphylococcus aureus [12]) [µg/mL],MIC (Streptococcus pneumoniae [13]) [µg/mL],MIC (Citrobacter freundii [14]) [µg/mL],MIC [17] [µg/mL],MIC (Bacteroides fragilis [18]) [µg/mL],MIC (Clostridium perfringens) [µg/mL],MIC (Bacteroides fragilis [20]) [µg/mL],MIC (Staphylococcus aureus [23]) [µg/mL],MIC (Clostridioides difficile [24]) [µg/mL],also measured
O=C([O-])C1=C(COC(=O)N2CCN(c3cc4c(cc3F)c(=O)c(C(=O)O)cn4C3CC3)CC2)SC2CC(=O)N12.[Na+] (stereo not given),0.25,0.125,0.125,0.25,1,4,16,0.25,1,0.125,0.25,1,0.125,0.25,–,–,–,–,–,–,half-life [1]: 16 h; MIC (Escherichia coli [2]): 0.25 µg/mL; MIC (Staphylococcus aureus [10]): 2 µg/mL; IC50 (Escherichia coli [15]): 2 µg/mL; MIC (Escherichia coli [16]): 2 µg/mL
C[C@@H](O)[C@H]1C(=O)N2C(C(=O)O)=C(SCCNC=N)C[C@H]12.O,0.125,0.25,0.25,0.125,–,–,–,1,32,< 0.0156,0.25,< 0.0156,< 0.0156,2,> 128,2,< 0.125,< 0.125,64,4,MIC (Clostridioides difficile [19]): 4 µg/mL; MIC (Hathewaya histolytica): < 0.125 µg/mL; MIC (Proteus mirabilis [21]): 2 µg/mL; MIC (Pseudomonas aeruginosa [22]): 1 µg/mL; MIC (Pseudomonas aeruginosa [25]): 2 µg/mL
O=C(O)c1cn(C2CC2)c2cc(N3CCNCC3)c(F)cc2c1=O [CIPROFLOXACIN],–,0.0156,–,–,0.0625,–,–,–,0.5,0.5,–,–,–,–,–,–,–,–,–,–,MIC (Bacteroides fragilis [26]): 4 µg/mL; MIC (Citrobacter freundii [27]): 0.0313 µg/mL; MIC (Klebsiella pneumoniae [28]): 0.25 µg/mL; MIC (Staphylococcus aureus [10]): 0.25 µg/mL; MIC (Serratia marcescens [29]): 0.0313 µg/mL; MIC (Streptococcus pneumoniae [30]): 1 µg/mL; MIC [31]: > 128 µg/mL; MIC [32]: 0.25 µg/mL
C[C@@H](O)[C@H]1C(=O)N2C(C(=O)[O-])=C(COC(=O)c3cn(CCF)c4c(F)c(N5CCN(C)CC5)c(F)cc4c3=O)C[C@H]12.[Na+],0.125,0.125,0.125,0.25,1,2,4,0.25,1,0.0157,0.25,0.125,0.0157,0.25,4,1,< 0.125,< 0.125,1,4,half-life [33]: 11 h; MIC (Escherichia coli [2]): 0.12 µg/mL; IC50 (Escherichia coli [15]): 10 µg/mL; MIC (Escherichia coli [16]): 1 µg/mL
C[C@@H](O)[C@H]1C(=O)N2C(C(=O)[O-])=C(COC(=O)N3CCN(c4cc5c(cc4F)c(=O)c(C(=O)O)cn5C4CC4)CC3)[C@H](C)[C@H]12.[K+],< 0.0156,0.0313,0.0313,0.0625,0.125,–,0.5,0.0313,0.5,0.0313,0.0625,0.125,0.0313,0.0625,16,4,< 0.125,1,0.5,1,half-life [1]: 5 h; MIC (Clostridioides difficile [19]): 4 µg/mL; MIC (Hathewaya histolytica): < 0.125 µg/mL; MIC (Pseudomonas aeruginosa [34]): 0.5 µg/mL
CN1CCN(c2c(F)cc3c(=O)c(C(=O)O)cn(CCF)c3c2F)CC1 [FLEROXACIN],0.0313,0.0625,0.0313,0.0625,0.25,1,2,0.0625,0.5,2,0.0625,0.25,4,0.125,64,64,0.5,8,0.5,16,MIC (Clostridioides difficile [19]): 16 µg/mL; MIC (Hathewaya histolytica): 0.25 µg/mL; MIC (Escherichia coli [2]): 0.03 µg/mL; IC50 (Escherichia coli [15]): 1 µg/mL; MIC (Escherichia coli [16]): 0.5 µg/mL
C[C@@H](O)[C@H]1C(=O)N2C(C(=O)[O-])=C(CO)[C@H](C)[C@H]12.[K+],0.5,0.5,0.5,0.5,1,16,32,0.5,32,0.0625,1,0.125,0.0625,0.5,–,–,–,–,32,–,–
